Source: ChEMBL document CHEMBL5036319, “Discovery of Novel Benzothiazepinones as Irreversible Covalent Glycogen Synthase Kinase 3β Inhibitors for the Treatment of Acute Promyelocytic Leukemia” (J Med Chem, 2021)
Activity calls are given as the source filed them. The calls are words filed in the database; no cut-off is given here.

Legend:
[1] = Induction in caspase-mediated apoptosis in human NB-4 cells assessed as viable cells at 100 uM incubated for 24 hrs by Annexin V-FITC/propidium iodide staining based flow cytometry analysis (reference value: 96.6%); assay type: functional; conditions: read-out: Activity
[2] = Induction in caspase-mediated apoptosis in human NB4-DR1 cells assessed as necrotic cells at 25 uM incubated for 24 hrs in presence of Z-VAD-FMK by Annexin V-FITC/propidium iodide staining based flow cytometry analysis (reference value: 0.223%); assay type: functional
[3] = Induction in caspase-mediated apoptosis in human NB-4 cells assessed as necrotic cells at 100 uM incubated for 24 hrs in presence of Z-VAD-FMK by Annexin V-FITC/propidium iodide staining based flow cytometry analysis (reference value: 0.167%); assay type: functional
[4] = Induction in caspase-mediated apoptosis in human NB4-DR1 cells assessed as viable cells at 100 uM incubated for 24 hrs by Annexin V-FITC/propidium iodide staining based flow cytometry analysis (reference value: 96.9%); assay type: functional; conditions: read-out: Activity
[5] = target: T1, Glycogen synthase kinase-3 beta (Homo sapiens, UniProt P49841); assay: Inhibition of recombinant human GSK-3beta using GS-2 peptide as substrate incubated for 30 mins in presence of ATP by kinase-glo luminescence assay
Target sequence in this assay (P49841 whole entry): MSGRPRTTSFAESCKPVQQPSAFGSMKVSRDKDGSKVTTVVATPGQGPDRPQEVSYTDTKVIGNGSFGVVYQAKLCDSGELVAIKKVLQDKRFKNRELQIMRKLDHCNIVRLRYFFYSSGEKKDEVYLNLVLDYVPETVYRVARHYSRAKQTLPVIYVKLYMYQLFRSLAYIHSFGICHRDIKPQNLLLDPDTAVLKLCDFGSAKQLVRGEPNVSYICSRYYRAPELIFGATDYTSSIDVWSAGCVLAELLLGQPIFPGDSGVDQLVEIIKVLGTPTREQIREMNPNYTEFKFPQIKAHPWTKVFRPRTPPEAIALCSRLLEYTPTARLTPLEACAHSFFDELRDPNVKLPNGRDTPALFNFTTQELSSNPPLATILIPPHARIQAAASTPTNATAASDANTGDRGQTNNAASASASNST

[6] = Induction in caspase-mediated apoptosis in human NB4-DR1 cells assessed as viable cells at 50 uM incubated for 24 hrs in presence of Z-VAD-FMK by Annexin V-FITC/propidium iodide staining based flow cytometry analysis (reference value: 96.4%); assay type: functional; conditions: read-out: Activity
[7] = Induction in caspase-mediated apoptosis in human NB4-DR1 cells assessed as late apoptotic cells at 12.5 uM incubated for 24 hrs by Annexin V-FITC/propidium iodide staining based flow cytometry analysis (reference value: 1.47%); assay type: functional
[8] = Induction in caspase-mediated apoptosis in human NB4-DR1 cells assessed as necrotic cells at 12.5 uM incubated for 24 hrs by Annexin V-FITC/propidium iodide staining based flow cytometry analysis (reference value: 0.19%); assay type: functional
[9] = Induction in caspase-mediated apoptosis in human NB4-DR1 cells assessed as necrotic cells at 100 uM incubated for 24 hrs in presence of Z-VAD-FMK by Annexin V-FITC/propidium iodide staining based flow cytometry analysis (reference value: 0.223%); assay type: functional
[10] = Induction in caspase-mediated apoptosis in human NB4-DR1 cells assessed as early apoptotic cells at 25 uM incubated for 24 hrs by Annexin V-FITC/propidium iodide staining based flow cytometry analysis (reference value: 1.43%); assay type: functional
NB4-DR1 = assay: Antiproliferative activity against human NB4-DR1 cells assessed as reduction in cell viability incubated for 24 hrs by CCK-8 assay; assay type: functional, cell-based; conditions: NB4-DR1, 24 h
In short: (§1)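 Cells were grown in RPMI-1640 or high-glucose DMEM with 10% FBS at 37 °C, 5% CO2, and seeded at 3 × 10^4 cells/well. Exposure was 24 h across serial concentrations (0−1000 μM in the screen). […] Three independent experiments, mean ± SEM.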

[11] = Induction in caspase-mediated apoptosis in human NB-4 cells assessed as necrotic cells at 50 uM incubated for 24 hrs by Annexin V-FITC/Propidium iodide staining based flow cytometry analysis (reference value: 0.352%); assay type: functional
[12] = Induction in caspase-mediated apoptosis in human NB-4 cells assessed as early apoptotic cells at 100 uM incubated for 24 hrs by Annexin V-FITC/propidium iodide staining based flow cytometry analysis (reference value: 2.02%); assay type: functional
NB-4 = assay: Antitumor activity against human NB-4 cells xenografted in BALB/c nude mouse assessed as reduction in tumor mass at 15 mg/kg/day, ip administered for 2 weeks; assay type: functional, organism-based
In short: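 Female Balb/c nude mice, 4 weeks old, received 2 × 10^6 NB4 cells s.c. in the right flank. Once tumours reached about 0.5 cm diameter, mice were randomised to corn-oil vehicle or drug in corn oil (n = 5). Dosing was 15 mg/kg/d i.p. once daily for 2 weeks. Caliper volume (length × width²)/2 was taken every other day, and tumours were excised and weighed at the end.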

[13] = Induction in caspase-mediated apoptosis in human NB4-DR1 cells assessed as necrotic cells at 12.5 uM incubated for 24 hrs in presence of Z-VAD-FMK by Annexin V-FITC/propidium iodide staining based flow cytometry analysis (reference value: 0.223%); assay type: functional
[14] = Induction in caspase-mediated apoptosis in human NB-4 cells assessed as late apoptotic cells at 100 uM incubated for 24 hrs by Annexin V-FITC/propidium iodide staining based flow cytometry analysis (reference value: 1.06%); assay type: functional
[15] = Cytotoxicity against HUVEC assessed as cell viability at 0 to 50 uM incubated for 24 hrs by CCK-8 assay relative to control; assay type: cell-based; conditions: human, dose 0-50 µM, read-out: Activity
In short: (§2)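 HUVEC and LO2 normal cells were cultured in RPMI-1640 or DMEM with 10% FBS at 37 °C, 5% CO2, and seeded at 3 × 10^4 cells/well. They were exposed for 24 h to graded concentrations. CCK-8 incubation was 3 h at 37 °C, with A450 read and viability expressed versus untreated control. Three independent experiments, mean ± SEM.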

[16] = Induction in caspase-mediated apoptosis in human NB4-DR1 cells assessed as late apoptotic cells at 100 uM incubated for 24 hrs by Annexin V-FITC/propidium iodide staining based flow cytometry analysis (reference value: 1.47%); assay type: functional
[17] = target: T1, Glycogen synthase kinase-3 beta; assay: Binding affinity to recombinant human GSK-3beta assessed as covalent bond formation between compound and enzyme by measuring mass changes by […] analysis
In short: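 Human recombinant GSK-3β (10 μM stock in 50 mM HEPES, 1 mM EDTA, 2 mM EGTA, 15 mM Mg(OAc)2) was incubated with compound in DMSO (1.6 μL of 500 μM into 14.4 μL) at 30 °C with shaking for 30 min. Intact protein was run on C4 LC over a 5–100% acetonitrile/0.1% formic acid gradient into positive-ion Q-TOF MS, and mass shift was read.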
Target sequence in this assay (P49841 whole entry, looked up): as the sequence (P49841 whole entry) above

[18] = Induction in caspase-mediated apoptosis in human NB4-DR1 cells assessed as early apoptotic cells at 100 uM incubated for 24 hrs by Annexin V-FITC/propidium iodide staining based flow cytometry analysis (reference value: 1.43%); assay type: functional
Raji = assay: Cytotoxicity against human Raji cells assessed as reduction in cell viability measured after 24 hrs by CCK-8 assay; assay type: functional, cell-based; in short: as §1
[19] = Induction in caspase-mediated apoptosis in human NB4-DR1 cells assessed as viable cells at 25 uM incubated for 24 hrs in presence of Z-VAD-FMK by Annexin V-FITC/propidium iodide staining based flow cytometry analysis (reference value: 96.4%); assay type: functional; conditions: read-out: Activity
[20] = Induction in caspase-mediated apoptosis in human NB-4 cells assessed as viable cells at 25 uM incubated for 24 hrs in presence of Z-VAD-FMK by Annexin V-FITC/propidium iodide staining based flow cytometry analysis (reference value: 96.8%); assay type: functional; conditions: read-out: Activity
[21] = Induction in caspase-mediated apoptosis in human NB4-DR1 cells assessed as early apoptotic cells at 50 uM incubated for 24 hrs by Annexin V-FITC/propidium iodide staining based flow cytometry analysis (reference value: 1.43%); assay type: functional
[22] = Cytotoxicity against HUVEC assessed as cell viability at 100 uM incubated for 24 hrs by CCK-8 assay relative to control; assay type: cell-based; conditions: human, read-out: Activity; in short: as §2

IC50 [5]: 6.6 µM
Activity [17]: Active
Compound: C=CC(=O)N1C(=O)CC(c2ccc(F)cc2)Sc2ccccc21 (stereo not given)
viability at 100 µM [1]: 5.94%
Activity [2]: 0.485%
Activity [3]: 2.88%
viability at 100 µM [4]: 42.7%
viability at 50 µM [6]: 91.3%
Activity [7]: 5.54%
Activity [8]: 0.508%
Activity [9]: 1.4%
Activity [10]: 2.07%
IC50 (NB4-DR1): 26.4 µM
Activity [11]: 4.51%
Activity [12]: 4.21%
Activity (NB-4): Active
Activity [13]: 0.332%
Activity [14]: 85.5%
viability at 24 h, up to 50 µM [15]: > 80%
Activity [16]: 46.8%
Activity [18]: 4.16%
IC50 (Raji): 28.4 µM
viability at 25 µM [19]: 93%
viability at 25 µM [20]: 80%
Activity [21]: 1.92%
viability at 24 h, 100 µM [22]: > 70%
